Measurements: ChEMBL document CHEMBL2034934, “Isodesacetyluvaricin, an Annonaceous acetogenin, specifically inhibits gene expression of cyclooxygenase-2” (J Nat Prod, 2012)
Active and inactive are the calls of the source. The rule behind the calls is not given here.

Legend:
A-431 [1] = experiment: Antiinflammatory activity in human A431 cells assessed as inhibition of EGF-stimulated COX2 mRNA level pretreated for 30 mins before EGF challenge measured after 3 hrs by RT-PCR analysis; type: functional, cell-based
Method in brief: (§1)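 A431 cells serum-starved 24 h, pretreated 30 min at 0.1, 1 or 5 μM, then EGF 25 ng/mL for 3 h. Total RNA by Trizol, reverse-transcribed; COX-1 and COX-2 amplified by PCR (35 cycles: 94 °C 30 s, 58 °C 30 s, 72 °C 1 min). Products run on 2% agarose, ethidium bromide stained.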

A-431 [2] = experiment: Antiinflammatory activity in human A431 cells assessed as reduction of EGF-stimulated COX2 promoter activity at 0.1 to 5 uM after 24 hrs by luciferase reporter gene assay; type: functional, cell-based
Method in brief: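 A431 cells transiently transfected (Lipofectamine 2000) with 0.5 μg COX-2 promoter luciferase plasmid pXC 918 for 24 h. Then treated with compound and stimulated with EGF. Dual-luciferase read-out normalised to lysate protein; means ± SEM, Student's t-test.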

A-431 [3] = experiment: Antiinflammatory activity in human A431 cells assessed as inhibition of EGF-stimulated COX1 mRNA level pretreated for 30 mins before EGF challenge measured after 3 hrs by RT-PCR analysis; type: functional, cell-based; method in brief: as §1
A-431 [4] = experiment: Inhibition of NFAT promoter activity in EGF-stimulated human A431 cells at 1 to 5 uM pretreated for 30 mins before EGF challenge measured after 3 hrs by luciferase reporter gene analysis; type: cell-based
Method in brief: (§2)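 A431 cells transiently transfected with 0.5 μg CRE-promoter plasmid pXC 80 (CREB) or NFAT-promoter luciferase plasmid. After 24 h, pretreated 30 min at 1 or 5 μM, then EGF 25 ng/mL for 3 h. Luciferase normalised to lysate protein.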

A-431 [5] = experiment: Antiinflammatory activity in human A431 cells assessed as decrease in thapsigargin-induced calcium influx at 1 uM pretreated for 30 mins before thapsigargin challenge measured by fluorescence analysis; type: functional, cell-based
Method in brief: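 A431 cells on glass coverslips (24 or 48 h), loaded with 1 μM Fluo-4 at 37 °C for 20 min in the dark. Store-operated influx evoked by 2 μM thapsigargin; Fluo-4 read by time-lapse videomicroscopy; 15–20 cells pooled.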

A-431 [6] = experiment: Cytotoxicity against EGF-stimulated human A431 cells at 1 to 5 uM after 24 hrs by WST1 assay; type: cell-based; conditions: a-431, 24 h
Method in brief: (§3)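 A431 cells serum-starved 24 h, pretreated 30 min at 1 or 5 μM, then EGF 25 ng/mL for 24 h or 48 h. WST-1 reagent 5–10 min at 37 °C; absorbance 450 nm, reference 600 nm.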

A-431 [7] = experiment: Cytotoxicity against EGF-stimulated human A431 cells at 1 to 5 uM after 48 hrs by WST1 assay; type: cell-based; conditions: a-431, 48 h; method in brief: as §3
A-431 [8] = experiment: Antiinflammatory activity in human A431 cells assessed as reduction of EGF-stimulated COX2 protein expression pretreated with compound before EGF challenge measured by Western blotting analysis; type: functional, cell-based
Method in brief: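 A431 cells serum-starved, pretreated with compound, then EGF-stimulated. 40 μg lysate (RIPA) run on 12.5% SDS-PAGE, blotted to nitrocellulose. Probed 16 h at 4 °C with mouse anti-COX-2 (1:2000) and β-actin (1:20 000), anti-mouse IgG secondary, ECL detection.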

A-431 [9] = experiment: Inhibition of CREB promoter activity in EGF-stimulated human A431 cells at 1 to 5 uM pretreated for 30 mins before EGF challenge measured after 3 hrs by luciferase reporter gene analysis; type: cell-based; method in brief: as §2
RAW264.7 = experiment: Antiinflammatory activity in mouse RAW264.7 cells assessed as inhibition of LPS-stimulated COX2 expression pretreated for 30 mins before LPS challenge measured after 3 hrs by RT-PCR analysis; type: functional, cell-based
Method in brief: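 Raw 264.7 mouse macrophages serum-starved 24 h, pretreated 30 min at 0.1, 1 or 5 μM, then LPS 10 μg/mL for 3 h. Total RNA by Trizol; COX-2 mRNA by RT-PCR (35 cycles), read on agarose gel with ethidium bromide.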

Structure (SMILES): CCCCCCCCCC[C@@H](O)[C@H]1CC[C@H]([C@H]2CC[C@H]([C@H](O)CCCCCCCCCCCCC3=C[C@H](C)OC3=O)O2)O1 [ISODESAACETYLUVARICIN]
- inhibition (A-431 [1]): Dose-dependent effect
- Activity (A-431 [2]): Active
- inhibition (A-431 [3]): inactive
- inhibition (A-431 [4]): Active
- Activity (A-431 [5]): inactive
- Activity (A-431 [6]): Non-toxic
- Activity (A-431 [7]): Non-toxic
- Activity (A-431 [8]): Dose-dependent effect
- inhibition (A-431 [9]): Active
- inhibition (RAW264.7): Active
